Read-outs that look alike come from different tables or passages of the source.
Legend:
all leukemia cell lines [1] = experiment: Apoptosis; format: cell-based, human; conditions: Homo sapiens, 24 h, read-out: AP50 values (range over leukemia cell lines)
all leukemia cell lines [2] = experiment: CellTiter-Glo assay, summary over the leukemia panel; format: cell-based, human; conditions: Homo sapiens, 24 h, read-out: IC50 values (range over leukemia cell lines)
Procedure, shortened: (§1)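 Cells plated at 2.5 x 10^3 per well in complete RPMI 1640 (10% FBS, 37 °C, 5% CO2). Test compounds dissolved in ethanol and dosed at 2–500 µM for 24 h; vehicle control was 0.1% (v/v) ethanol. Viability was read as ATP luminescence, normalised to vehicle (100%). IC50 was taken from linear regression of each curve. Triplicates, three independent experiments.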

JURKAT [3] = experiment: Hoechst 33342 nuclear morphological analysis of apoptosis; format: cell-based; conditions: Homo sapiens, 24 h, read-out: AP50 (50% induction of apoptosis), Hoechst 33342 staining (Hoe)
Procedure, shortened: (§2)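 Seeded at 0.5 x 10⁶ cells/well in 12-well plates and treated 24 h. Cells were pelleted (400 g, 5 min, 4 °C), washed in PBS, fixed in 4% paraformaldehyde, cytospun, air-dried, then stained with 10 μg/ml Hoechst 33342 for 10 min in the dark. Fluorescence microscopy: 200 cells counted, scored by condensed/intense nuclei, shrinkage, blebbing and apoptotic bodies. % apoptotic nuclei calculated. AP50 = concentration giving 50% apoptotic cells.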

myeloid cell lines [4] = experiment: Apoptosis; format: cell-based; conditions: Homo sapiens, 24 h, read-out: AP50 values (range in myeloid cell lines)
MOLT-3 [5] = experiment: Cell cycle analysis, propidium iodide flow cytometry; format: cell-based, human; conditions: MOLT-3, IC50 dose, 24 h
Procedure, shortened: (§3)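 Seeded at 0.5 x 10^6 cells per well in 12-well plates and treated 24 h at the IC50 concentration of each test compound from CellTiter-Glo. Cells were pelleted (400 g, 5 min), PBS-washed and fixed in 80% ethanol overnight at -20 °C. Staining used 50 µg/mL PI plus RNase overnight at 4 °C.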

KG1a [6] = experiment: as above; format: cell-based, human; conditions: IC50 dose, 24 h
Procedure, shortened: as §3

lymphoid cell lines [7] = experiment: CellTiter-Glo assay, summary over lymphoid lines; format: cell-based; conditions: Homo sapiens, 24 h, read-out: IC50 (range in lymphoid cell lines)
Procedure, shortened: as §1

KG1a [8] = experiment: NucView caspase 3 activity assay by flow cytometry; format: cell-based, human; conditions: 24 h; for EC50: Homo sapiens, KG-1a, read-out: AP50 (50% induction of apoptosis), Caspase 3 activity assay (C3); for The lowest dose of polyphenols at which there was a significant induction of apoptosis compared to the vehicle control: KG1a, caspase 3 activity, p<0.05
Procedure, shortened: (§4)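 Seeded at 0.5 x 10⁶ cells/well and treated 24 h, with series of 0–50 or 0–250 µM depending on compound. Normalized to vehicle (0% apoptosis). Mean ± STD, three independent experiments in triplicate. One-way ANOVA/Tukey, p<0.05. AP50 = concentration giving 50% apoptotic cells.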

myeloid cell lines [9] = experiment: CellTiter-Glo assay, summary over myeloid lines; format: cell-based; conditions: Homo sapiens, 24 h, read-out: IC50 (range in myeloid cell lines)
Procedure, shortened: as §1

U937 = experiment: Hoechst 33342 nuclear morphological analysis of apoptosis; format: cell-based; conditions: Homo sapiens, U-937, 24 h, read-out: AP50 (50% induction of apoptosis), Hoechst 33342 staining (Hoe)
Procedure, shortened: as §2

lymphoid cell lines [10] = experiment: Apoptosis; format: cell-based; conditions: Homo sapiens
CCRF-CEM = experiment: Hoechst 33342 nuclear morphological analysis of apoptosis; format: cell-based; conditions: Homo sapiens, 24 h, read-out: AP50 (50% induction of apoptosis), Hoechst 33342 staining (Hoe)
Procedure, shortened: as §2

MOLT-3 [11] = experiment: as above; format: cell-based; conditions: Homo sapiens, MOLT-3, 24 h, read-out: AP50 (50% induction of apoptosis), Hoechst 33342 staining (Hoe)
Procedure, shortened: as §2

MOLT-3 [12] = experiment: NucView caspase 3 activity assay by flow cytometry; format: cell-based, human; conditions: for EC50: Homo sapiens, MOLT-3, 24 h, read-out: AP50 (50% induction of apoptosis), Caspase 3 activity assay (C3); for The lowest dose of polyphenols at which there was a significant induction of apoptosis compared to the vehicle control: MOLT-3, caspase 3 activity, 24 h, p<0.05
Procedure, shortened: as §4

THP-1 = experiment: Cell cycle analysis, propidium iodide flow cytometry; format: cell-based, human; conditions: THP-1, IC50 dose, 24 h
Procedure, shortened: as §3

KG1a [13] = experiment: CellTiter-Glo luminescent cell viability assay; format: cell-based, human; conditions: 24 h; for IC50: Homo sapiens, KG-1a, read-out: IC50 (50% inhibition of cellular proliferation); for The lowest dose of polyphenols at which there was a significant inhibition of cell proliferation compared to the vehicle control: KG1a, doses 0, 2, 10, 50, 250, 500 µM, p<0.05
Procedure, shortened: (§5)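 Cells grown in RPMI 1640 with 10% FBS, 1.5 mM L-glutamine and penicillin/streptomycin at 37 °C, 5% CO2. Seeded at 2.5 x 10³ cells/well and exposed 24 h to ethanol-dissolved test compound (0, 2, 10, 50, 250, 500 µM) with 0.1% ethanol vehicle. ATP luminescence normalized to vehicle (100%). IC50 taken from linear regression. Lowest significant dose set by one-way ANOVA/Tukey, p<0.05. Triplicates, three independent experiments.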

KG1a [14] = experiment: Hoechst 33342 nuclear morphological analysis of apoptosis; format: cell-based; conditions: Homo sapiens, KG-1a, 24 h, read-out: AP50 (50% induction of apoptosis), Hoechst 33342 staining (Hoe)
Procedure, shortened: as §2

HL60 = experiment: Cell cycle analysis, propidium iodide flow cytometry; format: cell-based, human; conditions: HL60, IC50 dose, 24 h
Procedure, shortened: as §3

[15] = system: colorectal cancer cells (SW480, HT-29 and Caco-2); conditions: SW480, HT-29 and Caco-2, 24 h treatments; cited from earlier work
[16] = system: human cervical cancer cells (HeLa); conditions: cited from earlier work
JURKAT [17] = experiment: CellTiter-Glo luminescent cell viability assay; format: cell-based, human; conditions: 24 h, doses 0, 2, 10, 50, 250, 500 µM, p<0.05
Procedure, shortened: as §5

K562 = experiment: CellTiter-Glo luminescent cell viability assay; format: cell-based, human; conditions: K562, 24 h, doses 0, 2, 10, 50, 250, 500 µM, p<0.05
Procedure, shortened: as §5

[18] = system: lung cancer cell lines (A549 and CH27); conditions: 24 h; cited from earlier work
[19] = system: lung (A549) and leukemia (HL-60) cell lines; conditions: 24 h; cited from earlier work

Compound | IC50 (all leukemia cell lines [2]) | EC50 (JURKAT [3]) | EC50 (KG1a [8]) | The lowest dose of polyphenols at which there was a significant induction of apoptosis compared to the vehicle control (KG1a [8]) | EC50 (U937) | EC50 (CCRF-CEM) | EC50 (MOLT-3 [11]) | EC50 (MOLT-3 [12]) | The lowest dose of polyphenols at which there was a significant induction of apoptosis compared to the vehicle control (MOLT-3 [12]) | IC50 (KG1a [13]) | The lowest dose of polyphenols at which there was a significant inhibition of cell proliferation compared to the vehicle control (KG1a [13]) | EC50 (KG1a [14]) | The lowest dose of polyphenols at which there was a significant inhibition of cell proliferation compared to the vehicle control (JURKAT [17]) | The lowest dose of polyphenols at which there was a significant inhibition of cell proliferation compared to the vehicle control (K562) | also measured
O=c1cc(-c2ccc(O)cc2)oc2cc(O)cc(O)c12 [Apigenin] | 100 to 500 µM | 90 µM | 89 µM | 10 µM | 130 µM | 100 µM | 125 µM | 50 µM | 50 µM | 500 µM | 10 µM | 235 µM | 50 µM | 10 µM | EC50 (all leukemia cell lines [1]): 35 to 150 µM; EC50 (myeloid cell lines [4]): 84 to 235 µM; Percentage of cells in S phase of cell cycle (significant accumulation) (MOLT-3 [5]; vehicle control S = 24.8%): S =35%; Percentage of cells in S phase of cell cycle (significant accumulation) (KG1a [6]; vehicle control S = 34.6%): S = 50%; IC50 (lymphoid cell lines [7]): 140 to 195 µM; IC50 (myeloid cell lines [9]): 100 to 500 µM; EC50 (lymphoid cell lines [10]; 24 h, read-out: AP50 values (range in lymphoid cell lines)): 35 to 130 µM; Percentage of cells in G2/M phase of cell cycle (significant accumulation) (THP-1; vehicle control G2/M = 26.4%): G2/M =32%; Percentage of cells in G0/G1 phase of cell cycle (significant accumulation) (HL60; vehicle control G0/G1 = 56.8%): G0/G1=67%; IC50 [15]: 70 µM; IC50 [16]: 36 µM
C(=C\c1ccccc1)/c1ccccc1 [Trans-Stilbene, Trans-stilbene] | 109 to 500 µM | 310 µM | > 500 µM | 50 µM | 225 µM | 200 µM | 400 µM | 350 µM | 50 µM | 250 µM | 50 µM | 360 µM | 50 µM | 50 µM | Percentage of cells in G0/G1 phase of cell cycle (significant accumulation) (MOLT-3 [5]; vehicle control G0/G1 = 64.5%): G0/G1 = 69%; IC50 [18]: 25 to 98 µM; Percentage of cells in G2/M phase of cell cycle (significant accumulation) (KG1a [6]; vehicle control G2/M = 18.7%): G2/M =23.7%; IC50 [19]: 6.25 µM; EC50 (lymphoid cell lines [10]; read-out: AP50 values in three lymphoid cell lines): 40 to 460 µM; Percentage of cells in G0/G1 phase of cell cycle (significant accumulation) (THP-1; vehicle control G0/G1 = 42.3%): G0/G1 =53%; Percentage of cells in S phase of cell cycle (significant accumulation) (HL60; vehicle control S = 33.6%): S =41.9%
